ChEMBL document CHEMBL3227917, “Structure-activity relationships of dimeric Catharanthus alkaloids. 2. Experimental antitumor activities of N-substituted deacetylvinblastine amide (vindesine) sulfates” (J Med Chem, 1979)

Legend:
[1] = Antitumor activity against mouse Ridgway osteogenic sarcoma allografted in AKR mouse assessed as tumor growth inhibition at 0.40 mg/kg, ip administered daily for 8 to 10 days compound treatment commenced 8 days after tumor implantation; type: functional; details: route intraperitoneal, read-out: TGI
[2] = Antitumor activity against mouse Ridgway osteogenic sarcoma allografted in AKR mouse assessed as tumor growth inhibition at 0.10 mg/kg, ip administered daily for 8 to 10 days compound treatment commenced 8 days after tumor implantation; type: functional; details: route intraperitoneal, read-out: TGI
[3] = Antitumor activity against mouse Ridgway osteogenic sarcoma allografted in AKR mouse assessed as tumor growth inhibition at 0.20 mg/kg, ip administered daily for 8 to 10 days compound treatment commenced 8 days after tumor implantation; type: functional; details: route intraperitoneal, read-out: TGI
[4] = Antitumor activity against mouse P1534 cells allografted in DBA2 mouse assessed as tumor growth inhibition at 0.40 mg/kg, ip administered daily for 8 to 10 days; type: functional; details: route intraperitoneal, read-out: TGI
Summary of the method: (§1)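 P1534(J) leukemia implanted sc in DBA2 mice; sulfate salts dosed ip daily for 8–10 days. Growth inhibition scored –, 0–25%; +, 26–50%; ++, 51–75%; +++, 76–100%; T, lethal to ≥5 of 10 animals per group. Average of one or more tests.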

[5] = Antitumor activity against mouse Gardner lymphosarcoma allografted in C3H mouse assessed as tumor growth inhibition at 0.40 mg/kg, ip administered daily for 8 to 10 days; type: functional; details: route intraperitoneal, read-out: TGI
Summary of the method: (§2)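 Gardner lymphosarcoma in C3H mice; sulfate salts unless noted, given ip daily for 8–10 days, treatment starting 8 days after tumor implantation. Tumor growth inhibition scored as –, 0–25%; +, 26–50%; ++, 51–75%; +++, 76–100%; T, lethal to ≥5 of 10 animals per group. Average of one or more tests.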

[6] = Antitumor activity against mouse P1534 cells allografted in DBA2 mouse assessed as tumor growth inhibition at 0.20 mg/kg, ip administered daily for 8 to 10 days; type: functional; details: route intraperitoneal, read-out: TGI; summary of the method: as §1
[7] = Antitumor activity against mouse Gardner lymphosarcoma allografted in C3H mouse assessed as tumor growth inhibition at 0.20 mg/kg, ip administered daily for 8 to 10 days; type: functional; details: route intraperitoneal, read-out: TGI; summary of the method: as §2
[8] = Antitumor activity against mouse Ridgway osteogenic sarcoma allografted in AKR mouse assessed as tumor growth inhibition at 0.05 mg/kg, ip administered daily for 8 to 10 days compound treatment commenced 8 days after tumor implantation; type: functional; details: route intraperitoneal, read-out: TGI
B16 [9] = assay: Antitumor activity against mouse B16 cells allografted in C57BL/6 mouse assessed as prolongation of host survival at 0.30 mg/kg, ip administered on days 1,5 and 9; type: functional; details: route intraperitoneal
Summary of the method: (§3)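 B16 melanoma cells (10⁶ inoculum) implanted ip in C57BL/6 mice; groups of 10. Sulfate salts unless noted, given ip on days 1, 5 and 9. Single test. Survival prolongation is expressed as percent versus controls, with survivors counted on day 60. Toxic means deaths of ≥5 of 10 animals before the first control death.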

[10] = Antitumor activity against mouse Gardner lymphosarcoma allografted in C3H mouse assessed as tumor growth inhibition at 0.10 mg/kg, ip administered daily for 8 to 10 days; type: functional; details: route intraperitoneal, read-out: TGI; summary of the method: as §2
Mus musculus [11] = assay: Toxicity in C57BL/6 mouse allografted with mouse B16 cells assessed as animal death at 0.60 mg/kg, ip administered on days 1,5 and 9; type: organism-based; set-up: dose 0.6 mg/kg, route intraperitoneal; details: in vivo, 0.6 mg/kg; summary of the method: as §3
Mus musculus [12] = assay: Toxicity in C57BL/6 mouse allografted with mouse B16 cells assessed as animal death at 0.90 mg/kg, ip administered on days 1,5 and 9; type: organism-based; set-up: dose 0.9 mg/kg, route intraperitoneal; details: in vivo, 0.9 mg/kg; summary of the method: as §3
Mus musculus [13] = assay: Toxicity in C3H mouse allografted with mouse Gardner lymphosarcoma assessed as lethality at 0.30 mg/kg, ip administered daily for 8 to 10 days; type: organism-based; set-up: dose 0.3 mg/kg, route intraperitoneal; details: in vivo, 0.3 mg/kg
Summary of the method: (§4)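 Tumor-bearing mice given sulfate salts ip daily for 8–10 days; values are the average of one or more tests. Toxic means lethal to ≥5 of 10 animals per group.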

Mus musculus [14] = assay: Toxicity in C3H mouse allografted with mouse Gardner lymphosarcoma assessed as lethality at 0.40 mg/kg, ip administered daily for 8 to 10 days; type: organism-based; set-up: dose 0.4 mg/kg, route intraperitoneal; details: in vivo, 0.4 mg/kg; summary of the method: as §4
CHO [15] = assay: Mitotic arrest in CHO cells assessed as increase in cell accumulation at 0.2 ug/ml; type: functional, Cricetulus griseus
Summary of the method: (§5)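 Chinese hamster ovary cells in tissue culture, scored for mitotic arrest as increase in cells in mitotic arrest over control: +++, 40–50%; ++, 15–40%; +, 10–15%; ±, 7–10%; –, 3–7%. Cytotoxicity noted separately.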

[16] = Antitumor activity against mouse P1534 cells allografted in DBA2 mouse assessed as tumor growth inhibition at 0.10 mg/kg, ip administered daily for 8 to 10 days; type: functional; details: route intraperitoneal, read-out: TGI; summary of the method: as §1
CHO [17] = assay: Mitotic arrest in CHO cells assessed as increase in cell accumulation at 0.002 ug/ml; type: functional, Cricetulus griseus; summary of the method: as §5
[18] = Toxicity in iv dosed mouse assessed as lethality; type: organism-based; details: in vivo
B16 [19] = assay: Antitumor activity against mouse B16 cells allografted in C57BL/6 mouse assessed as prolongation of host survival at 0.90 mg/kg, ip administered on days 1,5 and 9; type: functional; details: route intraperitoneal; summary of the method: as §3
B16 [20] = assay: Antitumor activity against mouse B16 cells allografted in C57BL/6 mouse assessed as prolongation of host survival at 1.20 mg/kg, ip administered on days 1,5 and 9; type: functional; details: route intraperitoneal; summary of the method: as §3
B16 [21] = assay: Antitumor activity against mouse B16 cells allografted in C57BL/6 mouse assessed as prolongation of host survival at 0.60 mg/kg, ip administered on days 1,5 and 9; type: functional; details: route intraperitoneal; summary of the method: as §3
[22] = Antitumor activity against mouse Gardner lymphosarcoma allografted in C3H mouse assessed as tumor growth inhibition at 0.05 mg/kg, ip administered daily for 8 to 10 days; type: functional; details: route intraperitoneal, read-out: TGI; summary of the method: as §2
CHO [23] = assay: Mitotic arrest in CHO cells assessed as increase in cell accumulation at 0.02 ug/ml; type: functional, Cricetulus griseus; summary of the method: as §5

CC[C@]1(O)C[C@H]2CN(CCc3c([nH]c4ccccc34)[C@@](C(=O)OC)(c3cc4c(cc3OC)N(C)[C@H]3[C@@](O)(C(=O)NCCCO)[C@H](O)[C@]5(CC)C=CCN6CC[C@]43[C@@H]65)C2)C1
inhibition in vivo at 0.4 mg/kg [1]: 76%
inhibition in vivo at 0.1 mg/kg [2]: 76%
inhibition in vivo at 0.2 mg/kg [3]: 76%
inhibition in vivo at 0.4 mg/kg [4]: 76%
inhibition in vivo at 0.4 mg/kg [5]: 76%
inhibition in vivo at 0.2 mg/kg [6]: 76%
inhibition in vivo at 0.2 mg/kg [7]: 51%
inhibition in vivo at 0.05 mg/kg [8]: 26%

CC[C@]1(O)C[C@H]2CN(CCc3c([nH]c4ccccc34)[C@@](C(=O)OC)(c3cc4c(cc3OC)N(C)[C@H]3[C@@](O)(C(=O)NC5CCSC5=O)[C@H](O)[C@]5(CC)C=CCN6CC[C@]43[C@@H]65)C2)C1.O=S(=O)(O)O (stereo partly specified)
survival at 0.3 mg/kg (B16 [9]): 94%
inhibition in vivo at 0.1 mg/kg [10]: 0%
Activity (Mus musculus [11]): Toxic
Activity (Mus musculus [12]): Toxic
Activity (Mus musculus [13]): Toxic
Activity (Mus musculus [14]): Toxic
inhibition in vivo at 0.2 mg/kg [7]: 0%

CC[C@]1(O)C[C@H]2CN(CCc3c([nH]c4ccccc34)[C@@](C(=O)OC)(c3cc4c(cc3OC)N(C)[C@H]3[C@@](O)(C(=O)NCCO)[C@H](O)[C@]5(CC)C=CCN6CC[C@]43[C@@H]65)C2)C1.O=S(=O)(O)O
Activity (CHO [15]): 15%
inhibition in vivo at 0.1 mg/kg [16]: 51%
inhibition in vivo at 0.4 mg/kg [1]: 76%
inhibition in vivo at 0.1 mg/kg [2]: 76%
inhibition in vivo at 0.2 mg/kg [3]: 76%
inhibition in vivo at 0.1 mg/kg [10]: 76%
Activity (CHO [17]): 3%
LD50 [18]: 4.4 mg/kg
inhibition in vivo at 0.4 mg/kg [5]: 76%
survival at 0.9 mg/kg (B16 [19]): 97%
survival at 1.2 mg/kg (B16 [20]): 93%
survival at 0.6 mg/kg (B16 [21]): 51%
inhibition in vivo at 0.2 mg/kg [7]: 76%
inhibition in vivo at 0.05 mg/kg [22]: 76%
Activity (CHO [23]): 15%
inhibition in vivo at 0.05 mg/kg [8]: 51%
